This note sets out measurements from ChEMBL document CHEMBL3612059, “Synthesis of 1,2-benzisoxazole tethered 1,2,3-triazoles that exhibit anticancer activity in acute myeloid leukemia cell lines by inhibiting histone deacetylases, and inducing p21 and tubulin acetylation” (Bioorg Med Chem, 2015).

The source made the active and inactive calls. The calls are words filed in the database; no cut-off is given here.

Test [1] concerns MOLM-14. The test can be described thus: Induction of apoptosis in human MOLM14 cells assessed as early apoptotic cells at 10 uM after 72 hrs by Annexin V-FITC/propidium iodide staining-based flow cytometric analysis (reference value: 7%). It counts as functional. The method in brief:
(§1)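 100,000 cells per well treated with 2.5, 5.0 or 10 μM for 72 h. Washed in ice-cold Ca/Mg-free PBS, resuspended in 100 μl binding buffer, stained with 5 μl PI plus 3 μl annexin V-FITC for 15 min in the dark, then read immediately by flow cytometry. Quadrants scored as live, early apoptotic, late apoptotic and necrotic.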

Test [2] deals with MOLM-14. The test can be described thus: Induction of apoptosis in human MOLM14 cells assessed as necrotic cells at 2.5 uM after 72 hrs by Annexin V-FITC/propidium iodide staining-based flow cytometric analysis (reference value: 1%). It counts as functional. The method in brief: as §1
For test [3], the system named is MV4-11. Description: Induction of apoptosis in human MV4-11 cells assessed as necrotic cells at 10 uM after 72 hrs by Annexin V-FITC/propidium iodide staining-based flow cytometric analysis relative to control. It counts as functional. The method in brief:
(§2)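 MV4-11 cells (RPMI, 10 % FBS, 37 °C, 5 % CO2), 100,000 per well, exposed to PTB at 2.5, 5.0 or 10 μM for 72 h. Washed in ice-cold Ca/Mg-free PBS, stained with annexin V-FITC and PI in 1X binding buffer for 15 min in the dark, then read at once by flow cytometry. Necrotic cells are the annexin-negative/PI-positive quadrant.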

In test [4] the test system is MOLM-13 (Homo sapiens). Description: Cytotoxicity against human MOLM13 cells assessed as cell viability after 24 to 96 hrs by MTT assay.
Test [5] relates to MOLM-13 (Homo sapiens). The test can be described thus: Induction of apoptosis in human MOLM13 cells assessed as early apoptotic cells at 5 uM after 72 hrs by Annexin V-FITC/propidium iodide staining-based flow cytometric analysis (reference value: 11%).
Test [6] has as its system MV4-11. The test can be described thus: Induction of apoptosis in human MV4-11 cells assessed as necrotic cells at 2.5 uM after 72 hrs by Annexin V-FITC/propidium iodide staining-based flow cytometric analysis relative to control. It counts as functional. The method in brief: as §2
Test [7] deals with MOLM-13 (Homo sapiens). Description: Induction of apoptosis in human MOLM13 cells assessed as upregulation of cleaved PARP expression after 24 hrs by Western blot analysis.
Test [8] deals with MV4-11. The test can be described thus: Induction of apoptosis in human MV4-11 cells assessed as early apoptotic cells at 5 uM after 72 hrs by Annexin V-FITC/propidium iodide staining-based flow cytometric analysis (reference value: 7%). It counts as functional. The method in brief: as §1
Test [9] relates to MOLM-13 (Homo sapiens). The test can be described thus: Induction of apoptosis in human MOLM13 cells assessed as upregulation of cleaved caspase-9 expression after 24 hrs by Western blot analysis.
Test [10] concerns MOLM-14. The test can be described thus: Cell cycle arrest in human MOLM14 cells assessed as accumulation at sub-G1 phase after 72 hrs by propidium iodide staining-based flow cytometric analysis. It counts as functional. The method in brief:
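Cells in RPMI with 10 % FBS at 37 °C, 5 % CO₂; treated up to 72 h, washed in cold PBS, fixed in -20 °C-precooled 70 % ethanol at 4 °C. Stained with 50 µg/ml PI, 1 % Triton X-100 and 20 µg/ml RNase A in PBS, 30 min, 37 °C, dark. Cell-cycle phases read by flow cytometry; three independent experiments, mean ± SD.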

Test [11] concerns MOLM-13 (Homo sapiens). The test can be described thus: Cytotoxicity against human MOLM13 cells assessed as cell viability at 0.25 to 5 uM by MTT assay.
The test system of test [12] is MV4-11. The test can be described thus: Induction of apoptosis in human MV4-11 cells assessed as early apoptotic cells at 2.5 uM after 72 hrs by Annexin V-FITC/propidium iodide staining-based flow cytometric analysis (reference value: 7%). It counts as functional. The method in brief: as §1

Consider `c1ccc(Oc2ccc(-c3cn(-c4noc5ccccc45)nn3)cc2)cc1`, for which the Activity with MOLM-14 [1] is 24%; in the test with MOLM-14 [2], 2%; with MV4-11 [3], 5%; with MOLM-13 (Homo sapiens) [4] it was “Dose-dependent effect”; in the test on MOLM-13 (Homo sapiens) [5] it was 19%; in the test on MV4-11 [6], 2%. Also, the Activity result with MOLM-13 (Homo sapiens) [7] was “Dose-dependent effect”; with MV4-11 [8] it was 16%; in the test on MOLM-13 (Homo sapiens) [9] it was “Dose-dependent effect”; in the test with MOLM-13 (Homo sapiens) [11] it was “Dose-dependent effect”; in the test with MV4-11 [12], 9%. Further, in the test with MOLM-14 [10], the outcome was Active.
